# Source: ChEMBL document CHEMBL1212715, “Ligand-directed tosyl chemistry for protein labeling in vivo” (Nat Chem Biol, 2009)
# Activity calls are given as the source filed them. The calls are words filed in the database; no cut-off is given here.
# Tests used:
# [1] = target: Carbonic anhydrase 2 (Mus musculus) (UniProt P00920); assay: Binding affinity to endogenously expressed carbonic anhydrase2 in Slc:ICR mouse using syreptavidin-horseradish peroxidase conjugate by Western blot analysis
# Procedure, shortened: (§1)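 Male SPF Slc:ICR mice, 8 weeks old, received the biotin probe intravenously (100 µM in 0.5 mL PBS), and tail-vein blood was drawn at 4, 8 and 20 h. For ex vivo runs, EDTA-treated whole blood was diluted two-fold in PBS and held with 5 µM probe, ±500 µM EZA, at 35 °C for 20 h. Lysis used NP-40 buffer with 0.5 mM EZA, followed by 15% SDS-PAGE and PVDF blotting. Biotin was detected with SAv-HRP chemiluminescence; the membrane was reprobed with anti-mouse CAII plus anti-goat IgG-HRP.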
# [2] = target: Carbonic anhydrase 2 (Mus musculus) (UniProt P00920); assay: Binding affinity to endogenously expressed carbonic anhydrase2 in Slc:ICR mouse using anti-mouse CA2 antibody by Western blot analysis; procedure, shortened: as §1
# Jurkat = assay: Cytotoxicity against in human Jurkat cells after 18 hrs by MTT assay; format: cell-based
# Procedure, shortened: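 Jurkat cells, maintained in RPMI 1640 with 10% FBS at 37 °C under 5% CO2, were treated at 4 × 10^6 cells per 1 mL serum-free RPMI 1640 with probe (4 µM) at 37 °C for 18 h. Viability was read by MTT assay.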
# [3] = target: Peptidyl-prolyl cis-trans isomerase FKBP1A (Homo sapiens) (UniProt P62942); assay: Binding affinity to human FKBP12 in Jurkat cells at 11 uM after 24 hrs using anti-human FKBP12 antibody; format: cell-based; details: 4 uM, in the assay text read “at 4 uM after 18 hrs” for “at 11 uM after 24 hrs”
# [4] = target: Carbonic anhydrase 2 (Homo sapiens) (UniProt P00918); assay: Binding affinity to human 7-diethylaminocoumarin labelled carbonic anhydrase2 after 48 hrs by SDS-PAGE/fluorescence gel imaging
# Procedure, shortened: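 Purified human CAII (40 µM) was incubated with the Dc-tosyl reagent (80 µM) in 50 mM HEPES, pH 7.2, at 37 °C. Control reactions held EZA (400 µM) or GSH (10 mM). Samples were resolved by SDS-PAGE, read by in-gel fluorescence imaging, then stained with CBB.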
# [5] = target: Carbonic anhydrase 2 (Homo sapiens) (UniProt P00918); assay: Activity at human carbonic anhydrase2 assessed as hydrolysis of p- nitrophenyl acetate
# [6] = Toxicity in human RBC assessed as hemolysis; format: cell-based; details: erythrocyte
# Sequence of Peptidyl-prolyl cis-trans isomerase FKBP1A (Homo sapiens) (P62942 whole entry): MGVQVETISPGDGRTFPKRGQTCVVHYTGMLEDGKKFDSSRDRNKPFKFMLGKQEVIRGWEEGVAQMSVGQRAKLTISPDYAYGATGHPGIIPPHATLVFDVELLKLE
smiles,measurement,setting,value
O=C(CCCC[C@@H]1SC[C@@H]2NC(=O)N[C@@H]21)NCCOCCOCCOS(=O)(=O)c1cccc(C(=O)NCCCCCNC(=O)c2ccccc2)c1,Activity,[1],inactive
same,Activity,[2],inactive
NS(=O)(=O)c1ccc(C(=O)NCCCCCNC(=O)c2cccc(S(=O)(=O)OCCOCCOCCNC(=O)CCCC[C@@H]3SC[C@@H]4NC(=O)N[C@@H]43)c2)cc1,Activity,[1],Active
same,Activity,[2],Active
CCC(C)(C)C(=O)C(=O)N1CCCC[C@H]1C(=O)O[C@H](CCc1ccc(OC)c(OC)c1)c1cccc(OCC(=O)NCCNC(=O)c2cccc(S(=O)(=O)OCCOCCOCCNC(=O)CCCC[C@@H]3SC[C@@H]4NC(=O)N[C@@H]43)c2)c1,Activity,Jurkat,Non-toxic
same,Activity,[3],Active
CCN(CC)c1ccc2cc(C(=O)NCCOCCOS(=O)(=O)c3cccc(C(=O)NCCCCCNC(=O)c4ccc(S(N)(=O)=O)cc4)c3)c(=O)oc2c1,Activity,[4],75%
same,1/Km,[5],2.38 ×10² /M
same,Activity,[6],Non-toxic
